According to paper PMC12412049 (Journal of controlled release : official journal of the …, 2025):

Experiments:
U87MG cells [1] = assay: In vitro uptake in U87MG cells; assay type: cell-based, human; details: for Uptake percentage dose (%AD), total / Uptake %AD, intracellular: mean ± SD; for Uptake %AD, intracellular: internalized fraction (1 M NaOH lysis); for Share of radioactivity internalized by cells: after co-incubation 4 h
U87MG tumor [2] = assay: In vivo radiotherapy in U87MG tumor-bearing mice; details: for Median survival: U87MG glioma-bearing mice; for Median survival / Tumor weight at the end of the treatment / Tumor volume: 66.6 MBq; for Tumor weight at the end of the treatment / Tumor volume: U87MG tumor-bearing mice, mean ± SD; for Tumor weight at the end of the treatment: 20 days post-treatment, n = 5/group
U87MG cells [3] = assay: CCK-8 cell viability of U87MG cells with radiolabeled compounds; details: 0.1 and 0.2 MBq
Critical micelle = assay type: physicochemical; details: pyrene fluorescent probe, tangent method; DP1R 0.1-100 μM, each with 1 mM GSH
[4] = TEM morphology of self-assembled peptide; assay type: physicochemical
Outline: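 Peptide was dissolved in water above its CMC, with or without 1 mM GSH added to mimic intracellular reducing conditions. Samples were incubated 10 min, applied to copper grids and air-dried overnight. Particle morphology and size were imaged by TEM, with size given as mean ± SD.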

[5] = DLS hydrodynamic diameter and zeta potential; assay type: physicochemical; details: mean ± SD
U87MG cells [6] = assay: Intracellular GSH content measurement; assay type: cell-based, human; details: 24 h co-incubation
Outline: (§1)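 U87MG cells were seeded at 2 × 10^5 cells/well and grown 24 h at 37°C. They were then exposed 24 h in serum-free medium to PBS or to unlabeled or 64Cu-labeled peptide conjugate at 0, 25, 50 or 100 μM. Cells were PBS-washed, trypsinized, pelleted at 3000 rpm for 3 min and washed. Intracellular GSH (GSH/GSSG) and ROS were read with commercial kits. Values are mean ± SD.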

U87MG cells [7] = assay: Intracellular ROS level assay; assay type: cell-based, human; details: 24 h co-incubation
Outline: as §1

U87MG tumor [8] = assay: PET imaging in U87MG tumor-bearing mice; details: mouse, in vivo; for Tumor uptake (PET ROI analysis): iv, 7.4 MBq
MCF-7 tumor [9] = test system: MCF-7 tumor; set-up: species or system mice; details: mouse, in vivo
U87MG tumor [10] = assay: Biodistribution study in U87MG tumor-bearing mice; details: mouse, in vivo
MCF-7 tumor [11] = test system: MCF-7 tumor; set-up: species or system mice; details: mouse, in vivo, 72 h
U87MG tumor [12] = assay: Tumor section staining; assay type: in vivo, mice; details: tumor sections
[13] = 0.05 MBq, 4 h, 37°C, gamma counter
[14] = normalized to stained control (set as 1.0), mean ± SD

Q: Which results are given for [Cl][64Cu][Cl] [[^64Cu]CuCl2, reference compound]?
A: Uptake by U87MG cells (in words) (U87MG cells [1]; 0.05-1 MBq, 4 h): Negligible uptake; Median survival (U87MG tumor [2]): 20 days; Tumor weight at the end of the treatment (U87MG tumor [2]): 2.36 ± 0.35 g; Cytotoxicity against tumor cells (in words) (U87MG cells [3]): Neither 0.1 MBq nor 0.2 MBq free [^64Cu]CuCl2 demonstrated notable cytotoxicity

Q: Which results are given for “DOTA-PEP1-c(RGDyK) (head to tail) [DP1R]”?
A: Critical micelle concentration (CMC) (Critical micelle): 13.962 µM; Nanostructure formation under TEM ([4]; absence of GSH incubation): no nanostructure formation was observed; Average diameter of micelle-like structures under TEM ([4]; in water above the CMC, 1 mM GSH, 10 min incubation, mean ± SD): approximately 27.55 ± 6.43 nm; Hydrodynamic diameter ([5]; DLS in PBS, after incubation with GSH): 284.28 ± 27.99 nm; Zeta potential ([5]; after incubation with GSH): −36.43 ± 1.89 mV; Zeta potential ([5]; before incubation with GSH): 3.65 ± 0.49 mV; Reduction of intracellular GSH levels (U87MG cells [6]; 25 μM): 17%; Reduction of intracellular GSH levels (U87MG cells [6]; 100 μM): exceeding 52%

Q: What does the source list for “[^64Cu]Cu-DOTA-PEP1-c(RGDyK) (head to tail) [[^64Cu]Cu-DP1R]”?
A: Uptake %AD relative to the [^64Cu]Cu-DR group (U87MG cells [1]; 0.05 MBq, 4 h): 5.83 times; Uptake percentage dose (%AD), total (U87MG cells [1]; [13]): 9.09 ± 0.48 %AD; Uptake %AD, intracellular (U87MG cells [1]; 0.05 MBq, 4 h): 8.27 ± 0.44 %AD; Share of radioactivity internalized by cells (U87MG cells [1]; 0.05 MBq): 90.98%; Uptake percentage dose (%AD), total (U87MG cells [1]; 0.1 MBq, 4 h): 7.50 ± 0.32 %AD; Effect on intracellular GSH (in words) (U87MG cells [6]): effectively reduce intracellular GSH; Effect on intracellular ROS level (in words) (U87MG cells [7]): enhance the ROS level; Retention index (RI) (U87MG tumor [8]): 21.90% (± 41.29%); Tumor retention vs. control via PET imaging (U87MG tumor [8]): 2 fold; Tumor uptake (PET ROI analysis) (U87MG tumor [8]; 4 h): 6.90 ± 0.98 %ID/g; Tumor uptake (PET ROI analysis) (U87MG tumor [8]; 72 h): 6.20 ± 1.61 %ID/g; Tumor uptake in MCF-7 subcutaneous tumor model (in words) (MCF-7 tumor [9]): no significant tumor uptake; Blood pool uptake (biodistribution) (U87MG tumor [10]; 72 h): 1.01± 0.5 %ID/g; Kidneys uptake (biodistribution) (U87MG tumor [10]; 72 h): 1.43 ± 0.09 %ID/g; Tumor uptake (biodistribution) (U87MG tumor [10]; 72 h): 7.79 ± 1.08 %ID/g; Tumor uptake (biodistribution) (MCF-7 tumor [11]): 0.47 ± 0.10 %ID/g; Median survival (U87MG tumor [2]): 36 days; Tumor weight at the end of the treatment (U87MG tumor [2]): 0.25 ± 0.03 g; Tumor volume (U87MG tumor [2]; twenty days after injection): 122.20 ± 19.92 mm^3; Tumor volume of PBS group relative to treated group (U87MG tumor [2]; twenty days after injection): 12.1 times; Tumor volume of [^64Cu]Cu-DR group relative to [^64Cu]Cu-DP1R group (U87MG tumor [2]; twenty days after injection): 3.33 times; Apoptotic induction (TUNEL) vs PBS group (U87MG tumor [12]): 101.6 fold; Ki-67 relative expression (proliferative activity) (U87MG tumor [12]; IHC, normalized to stained control (set as 1.0), mean ± SD): 1.35 ± 0.17; ROS relative fluorescence intensity (U87MG tumor [12]; [14]): 7.87 ± 0.70; TUNEL relative fluorescence intensity (apoptosis) (U87MG tumor [12]; [14]): 140.21 ± 24.88; γ-H2AX relative fluorescence intensity (DNA damage) (U87MG tumor [12]; [14]): 59.3 ± 11.49; Decrease in Ki-67 index (U87MG tumor [12]; vs PBS group): 3.1 fold

Q: For “[^64Cu]Cu-DOTA-PEP2-c(RGDyK) (head to tail) [[^64Cu]Cu-DP2R]”, which “Tumor uptake (PET ROI analysis)” value (U87MG tumor [8]; 4 h) is on record?
A: Its value is 5.53 ± 0.36 %ID/g.

Q: And the “Tumor uptake (PET ROI analysis)” value (U87MG tumor [8]; 72 h)?
A: Its value is 2.93 ± 0.36 %ID/g.

Q: What about the “Lower 72h tumor retention relative to DP1R probe” value (U87MG tumor [10]) of the same compound?
A: The value was 58%.

Q: And the “Tumor uptake (biodistribution)” value (U87MG tumor [10]; 72 h)?
A: The value was 3.28 ± 0.45 %ID/g.

Q: With [^64Cu]Cu-DOTA-c(RGDyK) [[^64Cu]Cu-DR] as the compound, how does the “Uptake percentage dose (%AD), total” value (U87MG cells [1]; [13]) read?
A: Its value is 1.56 ± 0.78 %AD.

Q: And the “Uptake %AD, intracellular” value (U87MG cells [1]; 0.05 MBq, 4 h)?
A: Its value is 0.10 ± 0.02 %AD.

Q: And the “Share of radioactivity internalized by cells” value (U87MG cells [1]; 0.05 MBq)?
A: Its value is 87.82%.

Q: What about the Median survival (U87MG tumor [2]) of the same compound?
A: Its Median survival is 26 days.

Q: What about the “Tumor weight at the end of the treatment” value (U87MG tumor [2]) of the same compound?
A: The value was 0.87 ± 0.03 g.

Q: And the Tumor volume (U87MG tumor [2]; twenty days after injection)?
A: The Tumor volume was 407.00 ± 66.34 mm^3.
